We go through two compounds from ChEMBL document CHEMBL1687936, “Radiosynthesis and biological evaluation of L- and D-S-(3-[18F]fluoropropyl)homocysteine for tumor imaging using positron emission tomography” (J Med Chem, 2011).

Series [1] in a line: Metabolic stability in urine of BALB/c nude mouse xenografted with human A375 cells assessed as radioactivity after 2 hrs by HPLC analysis. It counts as ADME, tissue-based, A-375. The following applies: in vivo. In short, it runs like this: (§1)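 A375-tumored Balb/c nude mice received 18-20 MBq tracer iv. Plasma and urine were spiked with unlabeled FPHCys and KF and injected directly; tissues were sonicated in saline with carrier and centrifuged at 6000g. Radio-HPLC on C18 with methanol/phosphate buffer pH 6 gave intact fraction as authentic peak over total activity, at 0.25, 1 and 2 h.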
(In general: A xenograft is tissue or cells of one species grown in another, often human tumour cells in immunodeficient mice.)

Series [2] can be described thus: Metabolic stability in human A375 cells xenografted in BALB/c nude mouse assessed as radioactivity after 0.25 by HPLC analysis. The format is ADME, cell-based, A-375. The following applies: in vivo. Summed up:
as §1

For series [3], the system named is Pancreas. The series can be described thus: Metabolic stability in pancreas of BALB/c nude mouse xenografted with human A375 cells assessed as radioactivity after 1 hrs by HPLC analysis. It counts as ADME, tissue-based, A-375. The following applies: in vivo. In short, it runs like this:
as §1

Series [4] deals with A-375. The experiment in a line: Cellular uptake in human A375 cells assessed as accumulation per 10^5 cells after 60 mins by gamma-counter. The format is ADME, cell-based. To be noted: a-375, 1 h. Summed up:
(§2)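 Cells seeded at 2.5 × 10^5 per well in RPMI-1640 with 10% FBS and 2 mM L-glutamine, attached overnight, then washed with warm PBS. Incubated at 37 °C with 0.37 MBq [18F]tracer in PBS for 2–240 min. Cells washed with ice-cold PBS, lysed in 0.2 N NaOH and counted by γ-counter. Read as % applied dose per 10^5 cells, decay-corrected, n = 3.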

Series [5] concerns A-375. The experiment in a line: Cellular uptake in human A375 cells assessed as accumulation per 10^5 cells after 15 to 60 mins by gamma-counter. It counts as ADME, cell-based. Summed up:
as §2

Series [6] concerns HT-29. The series can be described thus: Drug uptake in human HT-29 cells in presence of amino acid transport system L inhibitor BCH. It counts as ADME, cell-based. In short, it runs like this:
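Cells were prepared as for the uptake assay and preincubated at 37 °C with inhibitor at 12.5 mmol/L in PBS; controls received PBS. 0.37 MBq [18F]tracer was added and incubated 30 min at 37 °C. Cells were washed cold, lysed and γ-counted. Uptake is given as % of the control group, n = 3.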

Series [7] concerns A-375. The series can be described thus: Cellular uptake in human A375 cells after 15 mins by gamma-counter. It counts as ADME, cell-based. The following applies: a-375, 0.25 h. Summed up:
(§3)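 A375 cells grown in RPMI-1640 with 10% FBS and 2 mM L-glutamine; 2.5×10^5 seeded per well overnight, counts done in triplicate. After a warm PBS wash, cells got 0.37 MBq tracer in 500 μL PBS at 37 °C. Stopped with ice-cold PBS wash, lysed in 0.2 N NaOH, counted in a γ-counter. Decay-corrected % applied dose per 10^5 cells, mean ± SD, n = 3.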

Series [8] concerns A-375. The experiment in a line: Cellular uptake in human A375 cells after 15 to 60 mins by gamma-counter. It counts as ADME, cell-based. Summed up:
as §3

Consider `Cl.N[C@@H](CCSCCC[18F])C(=O)O`, for which the values for the Stability in series [1], in series [2] and in series [3] were less than 4%, 90% and 30%, respectively. In series [4], the Drug uptake stood at 9%.

Regarding `Cl.N[C@H](CCSCCC[18F])C(=O)O`, the Drug uptake is listed as 6.8% in series [5], “Not Active” in series [6], “Active” in series [7] and “Active” in series [8].
